# Laboratory results as given in article PMC3913215 (Molecular microbiology, 2009).
# How the values were obtained:
# [1] = system: AgrC-IHis (H239Q); experiment: β-lactamase reporter assay, AgrC-IHis; type: cell-based, S. aureus; conditions: H-box mutant; varying concentrations of synthetic AIP (Figure S1)
# In short: (§1)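 Agr-deficient S. aureus RN10829 derivatives lacking AIP production, carrying a chromosomal P3-blaZ fusion and agrP2-driven plasmid agrC (compatible plasmids for co-expression), grown to mid-exponential phase in CYGP or MH broth at 37 °C with shaking. Cells were plated and given increasing synthetic AIP. β-Lactamase was read by nitrocefin initial velocity as percent maximal activation. EC50 came from a four-parameter logistic fit. Two or three replicates.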
# [2] = system: AgrC-IHis / AgrC-IKin; experiment: β-lactamase reporter assay, activation of co-expressed AgrC-IHis / AgrC-IKin; type: cell-based, S. aureus; conditions: co-expressed mutants
# In short: as §1
# [3] = system: AgrC-I-GFP; experiment: β-lactamase reporter assay, AgrC-I-GFP; type: cell-based, S. aureus; conditions: C-terminal GFP fusion (Figure S2)
# [4] = system: AgrC-ISensor, His / AgrC-ISensor, Kin; experiment: β-lactamase reporter assay, co-expressed AgrC-ISensor, His / AgrC-ISensor, Kin; type: cell-based, S. aureus
# In short: as §1
# [5] = system: AgrC-IHis / AgrC-ISensor, Kin; experiment: β-lactamase reporter assay, activation of AgrC-IHis / AgrC-ISensor, Kin; type: cell-based, S. aureus; conditions: Kin combined with AgrC-IHis versus AgrC-ISensor, His
# [6] = target: WT AgrC-II; experiment: β-lactamase reporter assay, WT AgrC-II; type: cell-based, S. aureus; conditions: read-out: EC50 (no activation); P3-blaZ reporter cells, nitrocefin method
# In short: as §1
# [7] = system: AgrC-IHis / AgrC-IΔ1-135, Kin; experiment: β-lactamase reporter assay, AgrC-IHis / truncated AgrC-IΔ1-135, Kin; type: cell-based, S. aureus; conditions: full-length AgrC-IHis with AgrC-IΔ1-135, Kin (Figure S5B)
# [8] = system: N-terminal truncations of AgrC-I; experiment: β-lactamase reporter assay, N-terminally truncated AgrC-I alone; type: cell-based, S. aureus; conditions: two truncated sensor domains, expressed alone (Figure S5A)
# [9] = system: AgrC-I N339D; experiment: β-lactamase reporter assay, AgrC-I N339D; type: cell-based, S. aureus; conditions: N-box mutant; varying concentrations of synthetic AIP
# [10] = system: AgrC-I G394A; experiment: β-lactamase reporter assay, AgrC-I G394A; type: cell-based, S. aureus; conditions: individual G-box glycine mutant; varying concentrations of synthetic AIP
# [11] = system: AgrC-I G396A; experiment: β-lactamase reporter assay, AgrC-I G396A; type: cell-based, S. aureus; conditions: individual G-box glycine mutant; varying concentrations of synthetic AIP
# [12] = system: AgrC-ISensor (T104V, S107A, S116I); conditions: mutations in second extracellular loop; ref Geisinger et al., 2008; cited from earlier work
# [13] = system: AgrC-II; conditions: background statement, no reference at the place; cited from earlier work
substance,measurement,setting,value
AIP-I,receptor activation,[1],completely inactive
same,maximal activity compared to WT AgrC,[2],moderately reduced compared to WT AgrC
same,receptor activation compared to WT,[3],only slightly decreased compared to the WT receptor
same,reduction in activity compared with WT sensor domains,"[4]; AgrC-ISensor, His / AgrC-ISensor, Kin versus WT sensor domains",over 150 -fold
same,EC50,"[4]; co-expressed mutants, both sensor domains mutated",6.1 µM
same,increase in activation by AIP-I,[5],approximately 30 -fold
same,EC50,[6],> 10 µM
same,activation by AIP-I,[7],significant activity
same,maximal activation relative to full-length complementary pair,[7],only a third of that observed for the full-length complementary pair
same,activation by AIP-I,[8],"None of the resulting dimers, with two truncated sensor domains, displayed significant activity"
same,receptor activation,[9],only partially reduced receptor activation
same,receptor activation,[10],weaker activation than that seen with AgrC-I N339D
same,receptor activation,[11],weaker activation than that seen with AgrC-I N339D
same,reduction in sensitivity to AIP-I,[12],about 50 -fold
same,antagonism of AgrC-II,[13],potent cross-group inhibitors
